# ChEMBL document CHEMBL1139864, “Chemical insights in the concept of hybrid drugs: the antitumor effect of nitric oxide-donating aspirin involves a quinone methide but not nitric oxide nor aspirin” (J Med Chem, 2007)
# Calls of active or inactive are those of the source. No cut-off for these calls is given here.
# What was measured:
# Assay type in all cases: functional, cell-based
# SW480 = experiment: Inhibition of serum-induced expression of cyclin D in human SW480 cells after 5 hrs
# Outline: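 SW480 cells starved of serum overnight, then stimulated with serum for 5 h with or without a range of compound concentrations. Cyclin D1 level read by Western blot.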
# HT-29 [1] = experiment: Apoptosis induction in human HT29 cells after 24 hrs; conditions: HT-29, 24 h
# Outline: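 HT29 cells seeded at 25 000/well and attached 24 h, then exposed for 24 h at 37 C to compound (0-1000 M, added from DMSO; final DMSO 0.5%, 1.0% at 600 µM). Cells harvested, stained with PI, and 10 000 events counted by flow cytometry. PI-negative cells scored as living and EC50 fitted from the curves. Mean of 3-4 independent experiments.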
# HT-29 [2] = experiment: Induction of PARP cleavage in human HT29 cells after 8 hrs
# Outline: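 HT29 cells incubated 8 h with a range of compound concentrations. The 116 kDa PARP cleavage was detected by Western blot.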
# HT-29 [3] = experiment: Effect on cell death in HT29 cells pretreated with GSH synthesis inhibitor BSO; conditions: Homo sapiens
# Outline: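 HT29 cells seeded 25 000/well, attached 24 h; 200 µM BSO for 4 h at 37 C, washed, then medium with or without EtGSH (10 mM) 3 h, washed. Then compound in DMSO (final 0.5%) for 24 h at 37 C; cells harvested, stained with PI, 10 000 events by flow cytometry; PI-negative cells counted as living. Mean of four independent experiments, standard deviations.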
# HT-29 [4] = experiment: Induction of DNA fragmentation in human HT29 cells after 48 hrs by Nicoletti assay
# Outline: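 HT29 cells seeded 25 000/well, attached 24 h, then treated with compound for 48 h. Trypsinized, resuspended in Nicoletti buffer (0.1% Tx-100, 0.1% Na citrate, 50 g/mL PI), held overnight at 4 C. DNA content of nuclei measured by FACS to assess fragmentation.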
Structure (SMILES),EC50 (HT-29 [1]) [µM],Activity (SW480),Activity (HT-29 [2]),Activity (HT-29 [3]),Activity (HT-29 [4])
CC(=O)Oc1ccccc1C(=O)O [ASPIRIN],> 1000,,,,
CC(=O)Oc1ccc(CCl)cc1,8.7,Active,Active,Active,Active
CC(=O)Oc1ccccc1C(=O)Oc1cccc(CO)c1,> 1000,,,,
CC(=O)N[C@@H](C(=O)O)C(C)(C)SN=O,> 1000,,,,

# Further compounds by falling EC50 (HT-29 [1]), results first:
EC50 (HT-29 [1]) [µM],Structure (SMILES),Activity (SW480),Activity (HT-29 [2]),Activity (HT-29 [3]),Activity (HT-29 [4])
1000,CC(=O)Oc1ccccc1C(=O)Oc1cccc(CO[N+](=O)[O-])c1 [NCX-4016],inactive,,,
107,CC(=O)Oc1ccccc1C(=O)Oc1ccc(CO[N+](=O)[O-])cc1,Active,Active,Active,Active
40.1,CC(=O)Oc1ccccc1C(=O)Oc1ccc(CCl)cc1,Active,Active,,
9.3,CC(=O)Oc1ccc(CO[N+](=O)[O-])cc1,Active,Active,,
